{"source": "paper PMC9037209", "about": "(Journal of Enzyme Inhibition and Medicinal Chemistry, 2022)", "key": {"H. pylori strain 26695 [1]": {"system": "H. pylori strain 26695", "assay": "Minimal inhibitory concentration", "assay_type": "cell-based, Helicobacter pylori", "summary_of_the_method": "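Strain ATCC 26695 revived from glycerol stock on BHI agar with 10% FBS and 1% selective supplement. Twofold compound dilutions (DMSO or water stocks) mixed 1:1 with inoculated double-strength BHI (20% FBS, 2% supplement; ~0.05 OD600, 4×10^4 CFU/mL final). Shaken at 120 rpm, 37 °C, microaerophilic; OD600 read at 0, 4, 8 and 24 h. Viability checked with Christensen's urea broth (4 h, aerobic, 37 °C). MIC taken at ≥90% inhibition; triplicates, kanamycin and DMSO controls.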"}, "H. pylori strain 26695 [2]": {"system": "H. pylori strain 26695", "conditions": "cited from earlier work"}, "H. pylori PNP": {"biological_target": "H. pylori PNP", "conditions": "read-out: inhibition constant; competitive vs. nucleoside substrate; cited from earlier work"}, "[3]": {"assay": "Solubility: concentration of dissolved inhibitor in filtered supernatants", "assay_type": "physicochemical", "conditions": "for maximal tested concentration of the fully dissolved compound: in the cell culture experiment, filtered supernatant; for solubility: water, kinetic from dmso stock", "summary_of_the_method": "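DMSO stocks (10 mM) diluted with water to the planned concentrations. Precipitate removed with sterile 0.22 µm syringe filters. Dissolved concentration in the filtrate measured by UV absorbance: ε261 10,900 M−1 cm−1 for the 6-benzyloxy analogue, ε299 18,000 M−1 cm−1 for 6-benzylthio analogues.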"}, "[4]": {"biological_target": "PNP from Helicobacter pylori strain 26695 (HpPNP) (Helicobacter pylori, UniProt P56463)", "sequence (P56463 whole entry)": "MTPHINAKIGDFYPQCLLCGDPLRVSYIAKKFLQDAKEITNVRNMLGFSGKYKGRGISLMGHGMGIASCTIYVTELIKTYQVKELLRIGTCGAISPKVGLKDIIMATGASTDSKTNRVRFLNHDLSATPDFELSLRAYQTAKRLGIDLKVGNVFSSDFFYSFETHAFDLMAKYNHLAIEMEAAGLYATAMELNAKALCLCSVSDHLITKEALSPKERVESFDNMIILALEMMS", "assay": "Inhibition of H. pylori PNP, direct spectrophotometric phosphorolysis assay", "assay_type": "biochemical", "conditions": "m7Guo variable substrate, 50 mM phosphate; for inhibition model describing the data: model chosen by F test / AIC; for alpha = Kiu/Kic: mixed inhibition model, 25 °C, pH 7.0"}, "H. pylori 26695 strain": {"system": "H. pylori 26695 strain", "assay": "Checkerboard assay of 6BnS-2Cl-Pu with metronidazole", "assay_type": "cell-based, Helicobacter pylori", "conditions": "single agent, concentration giving about 90% inhibition or more", "summary_of_the_method": "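Sub-MIC checkerboard against strain 26695 with metronidazole (range chosen from the EUCAST MIC). Test-compound gradient 3.0–10.0. Single agents added at 2× and combinations at 4× each, with inoculated double-strength BHI (~0.05 OD600, 4×10^4 CFU/mL final). Shaken at 120 rpm, 37 °C, microaerophilic. […] FICI = MICA/MICa + MICB/MICb.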"}, "[5]": {"conditions": "Helicobacter pylori, 26695, 24 h"}}, "note": "“And” between values parts separate entries of the source, which are not always exact repeats. Equal entries are not always repeated. “Also recorded” adds a separate entry of the source. Where two headings read alike, the source gives them in different places. Marks after values point to notes of the source that are not given here."}
{"smiles": "NC[C@H]1O[C@H](O[C@H]2[C@H](O)[C@@H](O[C@H]3O[C@H](CO)[C@@H](O)[C@H](N)[C@H]3O)[C@H](N)C[C@@H]2N)[C@H](O)[C@@H](O)[C@@H]1O", "note": "[kanamycin, Kanamycin]", "values": [{"measurement": "% of H. pylori cell culture inhibition", "setting": "H. pylori strain 26695 [1]; 25 µg/mL (52 µM), positive control, not the maximal solubility", "value": "92–96%"}, {"measurement": "MIC", "setting": "H. pylori strain 26695 [2]", "value": "0.5–64^f µg mL^−1"}, {"measurement": "MIC", "setting": "H. pylori strain 26695 [2]; converted from literature value", "value": "1.1 to 132", "unit": "µM"}]}
{"smiles": "Nc1ncnc2c([C@@H]3O[C@H](CO)[C@@H](O)[C@H]3O)[nH]nc12", "note": "[Formycin A]", "values": [{"measurement": "Ki", "setting": "H. pylori PNP", "value": "14 ± 1.7", "unit": "µM"}]}
{"smiles": "Clc1nc(OCc2ccccc2)c2[nH]cnc2n1", "note": "[6BnO-2Cl-Pu, 6-benzyloxy-2-chloropurine]", "values": [{"measurement": "maximal tested concentration of the fully dissolved compound", "setting": "[3]", "value": 0.095, "unit": "mM"}, {"measurement": "solubility", "setting": "[3]", "value": "25 µg/mL and 95 µM"}, {"measurement": "inhibition model describing the data", "setting": "[4]", "value": "mixed inhibition model"}, {"measurement": "alpha = Kiu/Kic", "setting": "[4]", "value": "0.25 ± 0.12"}]}
{"smiles": "Cc1ncc([N+](=O)[O-])n1CCO", "note": "[metronidazole]", "values": [{"measurement": "MIC taken for FICI calculation", "setting": "H. pylori 26695 strain", "value": 2, "unit": "µg/mL"}, {"measurement": "MIC", "setting": "H. pylori strain 26695 [2]; EUCAST", "value": "8^f µg mL^−1"}, {"measurement": "MIC", "setting": "H. pylori strain 26695 [2]; converted from EUCAST value", "value": 47, "unit": "µM"}]}
{"smiles": "Clc1nc(SCc2ccccc2)c2[nH]cnc2n1", "note": "[6BnS-2Cl-Pu, 6-benzylthio-2-chloropurine]", "values": [{"measurement": "maximal tested concentration of the fully dissolved compound", "setting": "[3]", "value": 0.040, "unit": "mM"}, {"measurement": "solubility", "setting": "[3]", "value": "11.1 µg/mL and 40 µM"}, {"measurement": "inhibition model describing the data", "setting": "[4]", "value": "probably a mixed type"}, {"measurement": "alpha = Kiu/Kic", "setting": "[4]", "value": "0.16 ± 0.15"}, {"measurement": "MIC", "setting": "H. pylori strain 26695 [1]; [5]", "value": "69 µg/mL and 250 µM"}, {"measurement": "H. pylori 26695 cell culture growth inhibition", "setting": "H. pylori strain 26695 [1]; solution prepared as 0.25 mM but partially precipitated", "value": "full inhibition; also recorded: Complete growth inhibition"}]}
{"smiles": "Clc1nc(Cl)c2[nH]cnc2n1", "note": "[2,6-diCl-Pu, 2,6-dichloropurine]", "values": [{"measurement": "solubility in water", "setting": "[3]; 10 mM stock in milli-Q water and 2-fold dilutions, no precipitate", "value": "good solubility in water; also recorded: well soluble in water"}, {"measurement": "solubility", "setting": "[3]", "value": "236 µg/mL and 1250 µM"}, {"measurement": "inhibition model describing the data", "setting": "[4]", "value": "non-competitive"}, {"measurement": "alpha = Kiu/Kic", "setting": "[4]", "value": "1.17 ± 0.44"}, {"measurement": "MIC", "setting": "H. pylori strain 26695 [1]; Helicobacter pylori, 26695", "value": 2500, "unit": "µM"}, {"measurement": "MIC", "setting": "H. pylori strain 26695 [1]; [5]", "value": 2500, "unit": "µM"}]}
{"smiles": "c1ccc(CSc2ncnc3nc[nH]c23)cc1", "note": "[6BnS-Pu, 6-benzylthiopurine]", "values": [{"measurement": "solubility", "setting": "[3]", "value": "21 µg/mL and 85 µM"}, {"measurement": "inhibition model describing the data", "setting": "[4]", "value": "non-competitive"}, {"measurement": "alpha = Kiu/Kic", "setting": "[4]", "value": "1.07 ± 0.27"}, {"measurement": "MIC", "setting": "H. pylori strain 26695 [1]; [5]", "value": "48 µg/mL and 200 µM"}, {"measurement": "H. pylori 26695 strain growth inhibition", "setting": "H. pylori strain 26695 [1]; prepared as 200 µM but partially precipitated", "value": "completely inhibited"}]}
